Most compounds without a hit are left out; they make up all but 1.7% or so of the library.
PolyA inhibitor = blocks polyadenylation in yeast reporter cells; S. cerevisiae SKY197-pL101 polyadenylation reporter, beta-gal luminescence; efflux-impaired pdr1/pdr3 knockout yeast; score 100 = 6 SD above DMSO; activity score, % at 12 µM; 0.02% of 300,000 active; AID 1875;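 active = lowest replicate activity score at least 50, where 100 means six control SD above control mean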;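 also: yeast exposed to compound for 9 h at 30 °C; higher score means more reporter readthrough which indicates perturbed polyadenylation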
procasp7 counter = activates human procaspase-7, counter-screen for procaspase-3 activators; P55210; AID 463210; activation, % at 8.5 µM; 0.093% of 330,000 active; recombinant procaspase-7, Ac-DEVD-pNA absorbance 405 nm; D23A/D198A/D206A triple mutant, cannot self-cleave; scale: DMSO 0, 5 µM enzyme 100;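 active = percent activation above the screen-wide mean plus 3 SD, cut at about 25% in these data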
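Assay system: Uncleavable procaspase-7 mutant enzyme; Input: 2 µM procaspase-7 mutant as dispensed; Also added: DEVD-pNA substrate; Medium: Zinc-free HEPES pH 7.4 with 300 mM NaCl, 0.01% Triton X-100; Timing: 1 h compound preincubation, 2 h substrate cleavage, 25 °C; Measured by: Epi-absorbance of released pNA at 405 nm, two timepoints.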
VIM-2 inhibitor = inhibitors of Pseudomonas aeruginosa VIM-2 metallo-beta-lactamase; 0.89% of 290,000 active; purified VIM-2, nitrocefin hydrolysis, epi-absorbance fluorescence; inhibition, % at 5.6 µM;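 active = inhibition above the mean of all tested compounds plus 3 SD, cutoff set per screening run, cut at about 7.5% in these data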;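 also: red hydrolysis product quenches plate fluorescence so inhibitors raise well fluorescence; 0% = enzyme with DMSO and 100% = DMSO without enzyme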
Neddyl block = cullin neddylation inhibition. TR-FRET cullin neddylation, biochemical. 0.58% of 360,000 active. P61081+Q13564. calls only at 25 µM; in the data active = inhibition above about 36%
IMP-1 inh-1 = inhibitors of Pseudomonas aeruginosa IMP-1 metallo-beta-lactamase. purified IMP-1, nitrocefin hydrolysis, epi-absorbance fluorescence. inhibition, % at 5.6 µM. 0.45% of 290,000 active. AID 1556;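 active = inhibition above the mean plus 3 SD of all compounds in the same screening run, cut at about 4.5% in these data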;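 also: 0% = IMP-1 with DMSO and 100% = DMSO wells lacking enzyme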
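System: purified IMP-1; amount: IMP-1 0.2 nM before substrate addition; compound: single dose, 5.6 µM; times: 25 °C, 15 min preincubation, 25 min reaction; signal: Epi-absorbance via hydrolysed-nitrocefin quenching of white-plate fluorescence, 480/530 nm, EDTA stop; benchmarks: DMSO with and without IMP-1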
procasp3 activ = activates human procaspase-3 | recombinant procaspase-3 D3A, Ac-DEVD-pNA absorbance 405 nm | 0.11% of 330,000 active | activation, % at 8.5 µM;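 active = activation above the mean of all tested compounds plus 3 SD, cut at about 21% in these data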;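 also: 0% = DMSO alone and 100% = DMSO wells spiked with extra 5 µM PC-3 D3A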
Target sequence (P42574 whole entry D9A/D28A/D175A): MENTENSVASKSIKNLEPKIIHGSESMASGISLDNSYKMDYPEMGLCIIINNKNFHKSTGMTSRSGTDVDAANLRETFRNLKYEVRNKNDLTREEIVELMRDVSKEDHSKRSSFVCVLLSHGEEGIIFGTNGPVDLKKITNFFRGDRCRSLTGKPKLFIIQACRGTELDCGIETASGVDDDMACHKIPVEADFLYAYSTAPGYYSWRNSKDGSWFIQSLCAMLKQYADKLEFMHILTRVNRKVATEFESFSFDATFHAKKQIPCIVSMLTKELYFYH
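Assay system – Procaspase-3 D3A mutant, all three cleavage aspartates alanine · Controls – DMSO-only low control, 5 µM PC-3 D3A high control · Schedule – 1 h compound preincubation, 2 h substrate hydrolysis at 25 °C · Signal – 405 nm absorbance of p-nitroaniline, reads at 0 and 120 min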
IMP-1 inh-2 = selectivity counter-screen for VIM-2 inhibitors: IMP-1 metallo-beta-lactamase inhibitors. shares compounds with VIM-2 inhibitor. purified IMP-1, nitrocefin hydrolysis, epi-absorbance fluorescence. inhibition, % at 5.6 µM. 1,300 tested, under 10 active; call rule not given here;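 also: 0% = enzyme with vehicle and 100% = vehicle without enzyme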
VIM-2 FRET ctr = counter-screen for VIM-2 inhibitors: epi-absorbance artifacts via FRET; shares compounds with VIM-2 inhibitor; purified VIM-2, CCF2 FRET substrate hydrolysis; inhibition, % at 5.6 µM; 23% of 1,300 active; AID 1857;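 active = inhibition above the mean of all tested compounds plus 3 SD, cut at about 19% in these data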;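 also: 0% = VIM-2 plus DMSO and 100% = no enzyme wells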
TEM-1 counter = selectivity counter-screen for VIM-2 inhibitors: E. coli TEM-1 inhibitors. Purified TEM-1, nitrocefin hydrolysis, epi-absorbance fluorescence. shares compounds with VIM-2 inhibitor. AID 1866. 3% of 1,300 active. inhibition, % at 5.6 µM;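 active = inhibition above that campaign's mean inhibition plus 3 SD, cut at about 0.46% in these data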;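 also: 0% = TEM-1 with DMSO and 100% = TEM-1 with 100 µM potassium clavulanate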
Target sequence (P62593 whole entry, looked up): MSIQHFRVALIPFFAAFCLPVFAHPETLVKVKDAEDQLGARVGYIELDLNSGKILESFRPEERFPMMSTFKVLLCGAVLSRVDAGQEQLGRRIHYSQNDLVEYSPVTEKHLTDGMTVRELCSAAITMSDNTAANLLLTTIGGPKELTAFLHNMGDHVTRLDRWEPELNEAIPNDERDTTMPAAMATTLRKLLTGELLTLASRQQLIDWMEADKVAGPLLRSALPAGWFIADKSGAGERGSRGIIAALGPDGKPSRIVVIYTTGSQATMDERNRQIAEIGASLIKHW
VIM-2 confirm 2 = confirmation of P. aeruginosa VIM-2 metallo-beta-lactamase inhibitors. shares compounds with VIM-2 inhibitor. 96% of 1,300 active. AID 2187. inhibition, % at 5.6 µM. purified VIM-2, nitrocefin hydrolysis, epi-absorbance;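 active = inhibition of the VIM-2 beta-lactamase enzyme above about 11% from the earlier first-round screen, limit read from the data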;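 also: 0% = VIM-2 with DMSO and 100% = buffer wells without enzyme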
Active calls of the source: *; i = inactive; . = no result given.

SMILES	PolyA inhibitor	procasp7 counter	VIM-2 inhibitor	Neddyl block	IMP-1 inh-1	procasp3 activ	IMP-1 inh-2	VIM-2 FRET ctr	TEM-1 counter	VIM-2 confirm 2
COc1ccc(-c2coc3c(C)c4oc(=O)c(CC(=O)O)c(C)c4cc23)cc1	5	.	16*	i	2	.	2	-3	-10	22*
CC(=O)Nc1ccc(CN2C(=O)C(CCc3ccccc3)ON=C2c2cnccn2)cc1 (stereo unspecified)	.	.	.	i	.	.	.	.	.	.
CN1C(=O)c2cccc3c(Cl)ccc(c23)C1=O	-36	5	0	i	0	8	.	.	.	.
O=S(=O)(c1ccc(F)cc1)N1CCC(N2CCCCCC2)CC1	9	-2	0	i	-1	11	.	.	.	.
Cc1cccc(Nc2c3c(nc4ncnn24)CCC3)c1	9	14	13*	i	-2	8	-3	-5	-5	29*
Cc1ccc(-c2nn3c(C)nnc3c3ccccc23)cc1S(=O)(=O)NCCN1CCOCC1	11	3	42*	i	-3	9	-3	3	-3	58*
CC(C)(C)C(=O)Nc1nnc(CSCc2ccccc2F)s1	-11	-3	26*	i	-4	0	-3	65*	-5	48*
C=C(c1cccc2ccccc12)P(=O)(O)O	-10	-7	35*	i	0	5	-3	62*	-6	44*
Cc1ccc(/C=C/C(=O)NCCCN2CCN(CCCNC(=O)/C=C/c3ccc(C)o3)CC2)o1	4	-2	-3	i	-2	-6	.	.	.	.
Cc1c(OC(C)C(=O)NCCCn2ccnc2)ccc2c3c(c(=O)oc12)CCC3 (stereo unspecified)	1	9	49*	.	-3	5	-2	-3	-8	64*
Cc1ccc(-c2ccc(/C=N\n3cnnc3)o2)c(Br)c1	1	-12	13*	i	-3	3	-3	6	-6	24*
COc1cc(OC)cc(-c2nnc(NC(=O)c3ccc4c(c3)OCCO4)o2)c1	1	9	-6	i	-3	12	.	.	.	.
COc1ccccc1Nc1cc(C)nc2c(C)cccc12	.	.	.	i	.	.	.	.	.	.
CCCc1cc(=O)oc2cc(C)cc(OC(C)C(=O)NCCCn3ccnc3)c12 (stereo unspecified)	-13	9	18*	.	-3	-4	-2	-10	-2	28*
Fc1ccc(-c2ccc(/C=N\n3cnnc3)o2)cc1Cl	10	-2	45*	i	-3	3	-4	-4	-5	57*
CCN(CC)CCCCNc1ncc2cc(-c3cc(OC)cc(OC)c3)c(NC(=O)NC(C)(C)C)nc2n1	4	5	17*	.	-3	-1	-4	5	-7	25*
COc1cc([N+](=O)[O-])ccc1-c1ccc(/C=N\n2cnnc2)o1	12	.	45*	i	0	.	-2	-2	-2	45*
Cc1cccc2c1NC1(CCCC1)CC2C (stereo unspecified)	5	-1	-1	i	-1	-15	.	.	.	.
CCN(CC)CCOc1cc2c(nn1)Oc1ccccc1N2C	-7	1	18*	.	1	4	-3	2	-7	20*
CCn1c2ccc(C)cc2c2nnc(SCCN3CCCCC3)nc21	17	10	26*	i	-4	-1	-3	3	-7	35*
CCOc1ccc(CNc2ccc(N3CCOCC3)c(C(=O)O)c2)cc1	14	10	0	i	-3	-10	.	.	.	.
COc1cc(/C=C/[N+](=O)[O-])ccc1OC(=O)c1cc2ccccc2oc1=O	-9	-19	0	i	1	-7	.	.	.	.
O=C(c1ccc(Cl)c([N+](=O)[O-])c1)N1CCN(C(=O)c2ccco2)CC1	12	-4	-2	i	-2	-8	.	.	.	.
Cc1cc(C)c2c3c(sc2n1)C(=O)N(C)CC(=O)N3	10	0	-3	i	-2	6	.	.	.	.
Brc1ccccc1OCCN1CCOCC1	-12	2	-2	i	0	7	.	.	.	.
SMILES	PolyA inhibitor	procasp7 counter	VIM-2 inhibitor	Neddyl block	IMP-1 inh-1	procasp3 activ	IMP-1 inh-2	VIM-2 FRET ctr	TEM-1 counter	VIM-2 confirm 2
CCc1c(C)c2ccc(O)c(CN(C)C)c2oc1=O	6	12	-1	.	-6	5	.	.	.	.
CC(=O)c1c(C)n(-c2ccc(Cl)cc2)c2ccc(O)cc12	-10	-2	14*	i	-1	-1	-2	24*	-4	16*
C=CCn1c(=O)n2ncnc2c2c3c(sc21)CCCC3	-7	-3	15*	i	-1	12	-3	5	-6	39*
Cc1ccc2c(c1)c1nnc(SCC(=O)NC3CC3)nc1n2C	-11	3	17*	i	-3	2	-2	-1	-5	28*
CCCC(=O)Nc1nnc(SCC(=O)NCc2cccs2)s1	26	8	20*	i	-5	-1	-2	44*	-3	33*
CCn1c(=O)cc(OCC(=O)NCCCN2CCC(C)CC2)c2ccccc21	4	7	-1	i	-2	6	.	.	.	.
COC(=O)CSc1nc(N)c(C#N)c(-c2ccc(O)cc2)c1C#N	-16	2	18*	i	-1	5	-3	0	-7	36*
Cc1ccc2c(c1C)NC(=O)CC(c1ccccc1O)=N2	-15	10	0	i	-4	4	.	.	.	.
COc1ccc(-c2coc3cc4oc(=O)c(CC(=O)O)c(C)c4cc23)cc1	-2	.	-4	i	0	.	.	.	.	.
CCOc1ccccc1C(=O)NC(C)c1ccc(-n2ccnc2)cc1 (stereo unspecified)	18	9	26*	i	-4	2	-4	8	-7	34*
Cc1ccc(C(=O)NC(=S)Nc2cccc(NC(=O)c3ccccc3Cl)c2)cc1[N+](=O)[O-]	-17	0	-7	i	-4	-3	.	.	.	.

Screening results (PubChem)
